From ChEMBL document CHEMBL1781899, “Synthesis of N-substituted 2-[(1E)-alkenyl]-4-(1H)-quinolone derivatives as antimycobacterial agents against non-tubercular mycobacteria” (Eur J Med Chem, 2011)
≈ marks a conversion by molar mass, not a printed value.

Key:
[1] = system: Mycolicibacterium smegmatis; experiment: Antimycobacterial activity against Mycobacterium smegmatis ATCC 14468 after 3 days by MTT assay; type: functional; settings: ATCC 14468, 72 h
[2] = system: Mycolicibacterium smegmatis; experiment: Antimycobacterial activity against Mycobacterium smegmatis mc2155 after 3 days by MTT assay; type: functional; settings: mc2155, 72 h
In short: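 Broth microdilution MIC. Inoculum grown on Columbia blood agar with 7% defibrinated horse blood, suspended in 0.9% NaCl to 5 × 10^5 cells/mL. Sterile, growth and isoniazid controls were included. Incubated 3 days at 37 °C; methanolic MTT added, dark violet indicating growth. Tests repeated three times.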

[3] = system: Mycolicibacterium fortuitum; experiment: Antimycobacterial activity against Mycobacterium fortuitum ATCC 6841 after 3 days by MTT assay; type: functional; settings: ATCC 6841, 72 h
Mycolicibacterium phlei = experiment: Antimycobacterial activity against Mycobacterium phlei ATCC 11758 after 3 days by MTT assay; type: functional; settings: ATCC 11758, 72 h
[4] = Cytotoxicity against human MRC5 cells assessed as cell viability at 100 uM after 72 hrs by XTT assay; type: cell-based; settings: read-out: Activity
In short: (§1)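 MRC-5 cells seeded at 5 × 10^4 cells/well and grown 24 h in MEM. Compounds came from fresh ethanol stocks; solvent control was 0.1% ethanol. 72 h exposure at 37 °C, 5% CO2. XTT plus electron-coupling reagent (50:1) added for 4 h. Viability expressed as % of solvent control, triplicate on at least two plates (n = 6), mean ± SEM.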

[5] = Cytotoxicity against human MRC5 cells assessed as cell viability at 30 uM after 72 hrs by XTT assay; type: cell-based; settings: read-out: Activity; in short: as §1
[6] = Cytotoxicity against human MRC5 cells assessed as cell viability at 0.12 uM after 72 hrs by XTT proliferation assay; type: cell-based; settings: read-out: Activity

SMILES	MIC [1] [µg/mL]	MIC [2] [µg/mL]	MIC [3] [µg/mL]	MIC (Mycolicibacterium phlei) [µg/mL]	viability at 72 h, 100 µM [4] [%]	viability at 72 h, 30 µM [5] [%]	viability at 72 h, 0.12 µM [6] [%]
O=C(O)c1cn(C2CC2)c2cc(N3CCNCC3)c(F)cc2c1=O [CIPROFLOXACIN]	0.125 (≈ 0.377 µM)	–	–	–	–	–	–
CCCCCCCC/C=C/c1cc(=O)c2ccccc2n1CCCCC	2 (≈ 5.66 µM)	1 (≈ 2.83 µM)	4 (≈ 11.3 µM)	4 (≈ 11.3 µM)	0.46	61.7	–
NNC(=O)c1ccncc1 [ISONIAZID]	4 (≈ 29.2 µM)	4 (≈ 29.2 µM)	1 (≈ 7.29 µM)	16 (≈ 117 µM)	–	–	–
CCCCCCCC/C=C/c1cc(=O)c2ccccc2n1CC	4 (≈ 12.8 µM)	–	–	–	0.53	39.2	–
C#CCn1c(/C=C/CCCCCCCCCCCC)cc(=O)c2ccccc21	128 (≈ 339 µM)	–	–	–	10	100	–
CCCCCCCCC/C=C/c1cc(=O)c2ccccc2n1CCCCC	4 (≈ 10.9 µM)	–	–	–	0.38	41.6	–
C=CCn1c(/C=C/CCCCCCC)cc(=O)c2ccccc21	8 (≈ 25.9 µM)	–	–	–	0.53	10.1	–
C#CCn1c(/C=C/CCCCCCCCCC)cc(=O)c2ccccc21	64 (≈ 183 µM)	–	–	–	0.64	40.7	–
CCCCCCC/C=C/c1cc(=O)c2ccccc2n1CCC	4 (≈ 12.8 µM)	–	–	–	7.4	32.9	–
CCCCCCCCCC/C=C/c1cc(=O)c2ccccc2n1CCCCC	8 (≈ 21 µM)	–	–	–	0.25	31.6	–
C=CCn1c(/C=C/CCCCCCCC)cc(=O)c2ccccc21	2 (≈ 6.18 µM)	1 (≈ 3.09 µM)	4 (≈ 12.4 µM)	2 (≈ 6.18 µM)	0.63	33	–
CC[C@@H](CO)NCCN[C@@H](CC)CO [ETHAMBUTOL]	2 (≈ 9.79 µM)	4 (≈ 19.6 µM)	16 (≈ 78.3 µM)	4 (≈ 19.6 µM)	–	–	–
CCCCCCCC/C=C/c1cc(=O)c2ccccc2n1CCC	2 (≈ 6.14 µM)	2 (≈ 6.14 µM)	2 (≈ 6.14 µM)	2 (≈ 6.14 µM)	0.5	56.1	–
CCCCCCCCCCCC/C=C/c1cc(=O)c2ccccc2n1CCCC	128 (≈ 324 µM)	–	–	–	0.51	10.9	–
C#CCn1c(/C=C/CCCCCCCCC)cc(=O)c2ccccc21	4 (≈ 11.9 µM)	–	–	–	26.3	92.3	–
C#CCn1c(/C=C/CCCCCCC)cc(=O)c2ccccc21	2 (≈ 6.51 µM)	2 (≈ 6.51 µM)	32 (≈ 104 µM)	4 (≈ 13 µM)	63.9	71.1	–
CCCCCCC/C=C/c1cc(=O)c2ccccc2n1CC	8 (≈ 26.9 µM)	–	–	–	52.6	96.6	–
C=CCn1c(/C=C/CCCCCCCCCCCC)cc(=O)c2ccccc21	16 (≈ 42.2 µM)	–	–	–	0.7	98.2	–
CCCCCCCCCCC/C=C/c1cc(=O)c2ccccc2n1CCCCC	128 (≈ 324 µM)	–	–	–	0.25	11.7	–
CC[C@]1(O)C[C@@H]2CN(CCc3c([nH]c4ccccc34)[C@@](C(=O)OC)(c3cc4c(cc3OC)N(C)[C@H]3[C@@](O)(C(=O)OC)[C@H](OC(C)=O)[C@]5(CC)C=CCN6CC[C@]43[C@@H]65)C2)C1 [VINBLASTINE]	–	–	–	–	–	–	60.1
CCCCCCCCCCCC/C=C/c1cc(=O)c2ccccc2n1CCC	16 (≈ 41.9 µM)	–	–	–	0.72	42.6	–
C=CCn1c(/C=C/CCCCCCCCCCC)cc(=O)c2ccccc21	4 (≈ 10.9 µM)	–	–	–	1.06	17.9	–
CCCCCCCCCC/C=C/c1cc(=O)c2ccccc2n1CCCC	4 (≈ 10.9 µM)	–	–	–	0.45	42.4	–
C#CCn1c(/C=C/CCCCCCCC)cc(=O)c2ccccc21	16 (≈ 49.8 µM)	–	–	–	0.4	43.6	–
